Source: ChEMBL document CHEMBL3124881, “New perspectives on the synthesis and antichagasic activity of 3-alkoxy-1-alkyl-5-nitroindazoles” (Eur J Med Chem, 2014)
Activity calls are given as the source filed them. The rule behind the calls is not given here.

Legend:
Trypanosoma cruzi [1] = test: Antitrypanosomal activity against Trypanosoma cruzi (IRHOD/CO/2008/SN3) amastigotes infected in African green monkey Vero cells after 72 hrs by Giemsa staining-based microscopic analysis; assay type: functional, organism-based
Outline: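 SN3 strain. Vero cells in RPMI with 10% inactivated FBS at 37 °C, 5% CO2, seeded at 1 × 10⁴ cells/well on coverslips and grown 2 days. Infected with metacyclic forms at 10:1 for 24 h, then washed. Drugs at 100, 50, 25, 10 and 1 for 72 h. Methanol fixation, Giemsa stain, amastigotes counted over 200 host cells. IC50 by linear regression; mean of four experiments.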

[2] = Selectivity index, ratio of IC50 for African green monkey Vero cells to IC50 for Trypanosoma cruzi (IRHOD/CO/2008/SN3) epimastigotes; assay type: toxicity, cell-based; settings: read-out: Ratio IC50
Outline: (§1)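 SI calculated as IC50 on Vero cells divided by IC50 on the corresponding parasite form (epimastigote, amastigote or trypomastigote).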

[3] = Selectivity index, ratio of IC50 for African green monkey Vero cells to IC50 for Trypanosoma cruzi (IRHOD/CO/2008/SN3) trypomastigotes; assay type: toxicity, cell-based; settings: read-out: Ratio IC50; outline: as §1
[4] = Selectivity index, ratio of IC50 for African green monkey Vero cells to IC50 for Trypanosoma cruzi (IRHOD/CO/2008/SN3) amastigotes; assay type: toxicity, cell-based; settings: read-out: Ratio IC50; outline: as §1
Trypanosoma cruzi [5] = test: Antitrypanosomal activity against Trypanosoma cruzi (IRHOD/CO/2008/SN3) trypomastigotes infected in Balb/c albino mouse after 24 hrs by Neubauer chamber counting analysis; assay type: functional, organism-based
Outline: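 Blood taken at the day-7 parasitemia peak from BALB/c mice infected with SN3. Diluted with uninfected murine blood to 4 × 10⁶ trypomastigotes/mL, then 1:2 in RPMI 1640 (2 × 10⁶/mL). Drugs (DMSO stocks) at 100, 50, 25, 10 and 1; incubated 24 h at 4–8 °C. Neubauer chamber counts; IC50 by linear regression; three repeats.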

Vero = test: Cytotoxicity against African green monkey Vero cells assessed as cell viability after 72 hrs by propidium iodide staining-based flow cytometric analysis; settings: Chlorocebus sabaeus
Outline: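 Vero cells in RPMI with 10% inactivated FBS at 37 °C, 5% CO2, treated 72 h across 1–100. Stained with propidium iodide, then fluorescein diacetate (100 ng/mL), each 10 min at 28 °C in the dark. Cells spun at 400 g, washed in PBS, analysed by flow cytometry. % viability versus control; IC50 by linear regression.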

Trypanosoma cruzi [6] = test: Antitrypanosomal activity against Trypanosoma cruzi (IRHOD/CO/2008/SN3) epimastigotes after 72 hrs by Neubauer chamber counting analysis; assay type: functional, organism-based
Outline: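 SN3 epimastigotes grown in MTL medium with 10% inactivated FBS at 28 °C. Compounds dissolved in DMSO (0.01% final) and added at 100, 50, 25, 10 and 1. Parasites counted at 72 h in a Neubauer haemocytometer. IC50 from linear regression of Kc values; averages of four experiments.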

Trypanosoma cruzi [7] = test: Antitrypanosomal activity against Trypanosoma cruzi (IRHOD/CO/2008/SN3) epimastigotes assessed as change in L-lactate level at IC25 after 96 hrs by [1H]-NMR spectroscopic analysis relative to control; assay type: functional
Outline: (§2)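 Epimastigote cultures started at 5 × 10⁵ cells/mL and given IC25 concentrations, with untreated control cultures. After 96 h at 28 °C, cells spun at 400 g for 10 min. Excreted metabolites in the supernatant identified by ¹H NMR chemical shifts.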

Trypanosoma cruzi [8] = test: Antitrypanosomal activity against Trypanosoma cruzi (IRHOD/CO/2008/SN3) epimastigotes assessed as parasite death at IC25 after 96 hrs by transmission electron microscopic analysis; assay type: functional, organism-based
Trypanosoma cruzi [9] = test: Antitrypanosomal activity against Trypanosoma cruzi (IRHOD/CO/2008/SN3) infected in BALB/c mouse assessed as reduction in parasite specific antibodies level at 1 mg/kg/day, ip treated from day 5 to day 10 post-infection measured from day 30 to day 120 post-infection by ELISA; assay type: functional, organism-based
Outline: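 Female BALB/c mice (6–8 weeks, 20–25 g, groups of three) infected ip with 1 × 10⁵ metacyclic forms. Dosed 1 mg/kg/day ip on days 5–10 post-infection; infected untreated controls included. ELISA on blood diluted 1:50 in PBS, using excreted Fe-SOD antigen from epimastigotes, at days 30 and 120. Read-out is ΔA490 (day 120 minus day 30).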

Trypanosoma cruzi [10] = test: Antitrypanosomal activity against Trypanosoma cruzi (IRHOD/CO/2008/SN3) epimastigotes assessed as change in succinate level at IC25 after 96 hrs by [1H]-NMR spectroscopic analysis relative to control; assay type: functional; outline: as §2
Trypanosoma cruzi [11] = test: Antitrypanosomal activity against Trypanosoma cruzi (IRHOD/CO/2008/SN3) epimastigotes assessed as damaged mitochondria at IC25 after 96 hrs by transmission electron microscopic analysis; assay type: functional, organism-based
Trypanosoma cruzi [12] = test: Antitrypanosomal activity against Trypanosoma cruzi (IRHOD/CO/2008/SN3) infected in BALB/c mouse assessed as reduction in parasitemia at 1 mg/kg/day, ip treated from day 5 to day 10 post-infection measured on day 14 post-infection; assay type: functional, organism-based
Outline: (§3)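 Female BALB/c mice (groups of three) infected ip with 1 × 10⁵ metacyclic forms. Given 1 mg/kg/day ip for five days (days 5–10 post-infection); infected untreated controls included. Mandibular-vein blood (5 µL) diluted 1:15 in citrate/lysis buffer, with trypomastigotes/mL counted every 3–4 days. Mean values reported.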

Trypanosoma cruzi [13] = test: Antitrypanosomal activity against Trypanosoma cruzi (IRHOD/CO/2008/SN3) epimastigotes assessed as change in acetate level at IC25 after 96 hrs by [1H]-NMR spectroscopic analysis; assay type: functional, organism-based; outline: as §2
Trypanosoma cruzi [14] = test: Antitrypanosomal activity against Trypanosoma cruzi (IRHOD/CO/2008/SN3) epimastigotes assessed as change in ethanol level at IC25 after 96 hrs by [1H]-NMR spectroscopic analysis relative to control; assay type: functional; outline: as §2
Trypanosoma cruzi [15] = test: Antitrypanosomal activity against Trypanosoma cruzi (IRHOD/CO/2008/SN3) infected in African green monkey Vero cells assessed as reduction in number of amastigotes at IC25 treated for 12 hrs followed by compound-washout measured after 10 days by microscopic analysis relative to control; assay type: functional
Outline: (§4)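 Vero cells grown 2 days, then infected with metacyclic forms at 10:1. Drugs at IC25 added immediately after infection for 12 h at 37 °C, 5% CO2, then removed by washing. Cultures grown 10 days with medium renewed every 48 h. Methanol-fixed, Giemsa-stained preparations: % infected cells and amastigotes per infected cell over 200 host cells; trypomastigotes counted in the medium. Means of three experiments.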

Trypanosoma cruzi [16] = test: Antitrypanosomal activity against Trypanosoma cruzi (IRHOD/CO/2008/SN3) epimastigotes assessed as damaged glycosomes at IC25 after 96 hrs by transmission electron microscopic analysis; assay type: functional, organism-based
Trypanosoma cruzi [17] = test: Antitrypanosomal activity against Trypanosoma cruzi (IRHOD/CO/2008/SN3) infected in African green monkey Vero cells assessed as reduction in infection rate at IC25 treated for 12 hrs followed by compound-washout measured after 10 days by microscopic analysis relative to control; assay type: functional; outline: as §4
Trypanosoma cruzi [18] = test: Antitrypanosomal activity against Trypanosoma cruzi (IRHOD/CO/2008/SN3) epimastigotes assessed as presence of little electron-dense cytoplasm at IC25 after 96 hrs by transmission electron microscopic analysis; assay type: functional, organism-based
Trypanosoma cruzi [19] = test: Antitrypanosomal activity against Trypanosoma cruzi (IRHOD/CO/2008/SN3) infected in African green monkey Vero cells assessed as reduction in number of trypomastigotes at IC25 treated for 12 hrs followed by compound-washout measured after 10 days by microscopic analysis relative to control; assay type: functional; outline: as §4
Trypanosoma cruzi [20] = test: Antitrypanosomal activity against Trypanosoma cruzi (IRHOD/CO/2008/SN3) epimastigotes assessed as change in L-alanine level at IC25 after 96 hrs by [1H]-NMR spectroscopic analysis relative to control; assay type: functional; outline: as §2
Trypanosoma cruzi [21] = test: Antitrypanosomal activity against Trypanosoma cruzi (IRHOD/CO/2008/SN3) infected in BALB/c mouse assessed as reduction in parasitemia at 1 mg/kg/day, ip treated from day 5 to day 10 post-infection measured on day 30 post-infection relative to control; assay type: functional; set-up: scale not given: the % may be the effect or the level left; settings: route intraperitoneal; outline: as §3
Trypanosoma cruzi [22] = test: Antitrypanosomal activity against Trypanosoma cruzi (IRHOD/CO/2008/SN3) epimastigotes assessed as large vacuolization with lipidic type vacuoles occupying cytoplasm at IC25 after 96 hrs by transmission electron microscopic analysis; assay type: functional, organism-based
Mus musculus = test: Toxicity in BALB/c mouse assessed as mortality at 1 mg/kg/day, ip; assay type: organism-based; set-up: route intraperitoneal; settings: in vivo
Outline: (§5)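 Female BALB/c mice (6-8 weeks, 20-25 g), groups of three, infected ip with 1 × 10⁵ T. cruzi SN3 metacyclic forms. Dosing ip at 1 mg/kg/day for five consecutive days (days 5-10 post-infection). Controls were uninfected, infected-untreated and uninfected-treated groups. Mice followed to day 120 post-infection, with deaths recorded.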

Trypanosoma cruzi [23] = test: Antitrypanosomal activity against Trypanosoma cruzi (IRHOD/CO/2008/SN3) epimastigotes assessed as disruption of cytoskeleton with disorganization of microtubule structure at IC25 after 96 hrs by transmission electron microscopic analysis; assay type: functional, organism-based
[24] = Toxicity in BALB/c mouse assessed as survival at 1 mg/kg/day, ip relative to control; assay type: organism-based; set-up: route intraperitoneal; settings: in vivo; outline: as §5
Trypanosoma cruzi [25] = test: Antitrypanosomal activity against Trypanosoma cruzi (IRHOD/CO/2008/SN3) epimastigotes assessed as plasma membrane with scalloped appearance with undulations and discontinuities at IC25 after 96 hrs by transmission electron microscopic analysis; assay type: functional, organism-based

| Structure (SMILES) | IC50 (Trypanosoma cruzi [1]) | IC50 (Trypanosoma cruzi [5]) | IC50 (Trypanosoma cruzi [6]) | selectivity ratio [2] | selectivity ratio [3] | selectivity ratio [4] | IC50 (Vero) | Activity (Trypanosoma cruzi [9]) | Activity (Trypanosoma cruzi [12]) | inhibition (INH) (Trypanosoma cruzi [15]) | inhibition (INH) (Trypanosoma cruzi [17]) | inhibition (INH) (Trypanosoma cruzi [19]) | Activity (Trypanosoma cruzi [21]) | other results |
| --- | --- | --- | --- | --- | --- | --- | --- | --- | --- | --- | --- | --- | --- | --- |
| Cn1nc(OCc2ccccc2)c2cc([N+](=O)[O-])ccc21 | 14.1 µM | 12 µM | 17.6 µM | 11 | 16.1 | 13.7 | 194 µM | Active | Active | 76% | 82% | 80% | 33% | Activity (Trypanosoma cruzi [7]): 23%; Activity (Trypanosoma cruzi [8]): Active; Activity (Trypanosoma cruzi [10]): 35%; Activity (Trypanosoma cruzi [11]): Active; Activity (Trypanosoma cruzi [13]): inactive; Activity (Trypanosoma cruzi [14]): 11%; Activity (Trypanosoma cruzi [16]): Active; Activity (Trypanosoma cruzi [18]): Active; Activity (Trypanosoma cruzi [20]): 19%; Activity (Trypanosoma cruzi [22]): Active; Activity (Mus musculus): Non-toxic |
| O=C(Cn1ccnc1[N+](=O)[O-])NCc1ccccc1 [BENZNIDAZOLE] | – | – | – | – | – | – | – | Active | Active | 37% | 19% | 41% | 23% | Activity (Trypanosoma cruzi [23]): Active; survival [24]: 80%; Activity (Trypanosoma cruzi [25]): Active |
| CN(CCOCCn1nc(OCc2ccccc2)c2cc([N+](=O)[O-])ccc21)CCOCCn1nc(OCc2ccccc2)c2cc([N+](=O)[O-])ccc21 | 16.5 µM | 16.5 µM | 26.6 µM | 4.8 | 7.8 | 7.8 | 128 µM | – | – | – | – | – | – | – |
| CNCCOCCn1nc(OCc2ccccc2)c2cc([N+](=O)[O-])ccc21 | 16.6 µM | 14.5 µM | 19.1 µM | 11.2 | 14.7 | 12.9 | 214 µM | Active | Active | 63% | 78% | 75% | 39% | Activity (Trypanosoma cruzi [7]): 17%; Activity (Trypanosoma cruzi [8]): Active; Activity (Trypanosoma cruzi [10]): 13%; Activity (Trypanosoma cruzi [11]): Active; Activity (Trypanosoma cruzi [13]): inactive; Activity (Trypanosoma cruzi [14]): inactive; Activity (Trypanosoma cruzi [16]): Active; Activity (Trypanosoma cruzi [18]): Active; Activity (Trypanosoma cruzi [20]): inactive; Activity (Trypanosoma cruzi [22]): Active; Activity (Mus musculus): Non-toxic |

The next lines start with results.

| IC50 (Trypanosoma cruzi [1]) | IC50 (Trypanosoma cruzi [5]) | IC50 (Trypanosoma cruzi [6]) | Structure (SMILES) | selectivity ratio [2] | selectivity ratio [3] | selectivity ratio [4] | IC50 (Vero) | Activity (Trypanosoma cruzi [9]) | Activity (Trypanosoma cruzi [12]) | inhibition (INH) (Trypanosoma cruzi [15]) | inhibition (INH) (Trypanosoma cruzi [17]) | inhibition (INH) (Trypanosoma cruzi [19]) | Activity (Trypanosoma cruzi [21]) | other results |
| --- | --- | --- | --- | --- | --- | --- | --- | --- | --- | --- | --- | --- | --- | --- |
| 25.7 µM | 26.4 µM | 31.2 µM | COc1nn(CCOCCNCCOCCn2nc(OC)c3cc([N+](=O)[O-])ccc32)c2ccc([N+](=O)[O-])cc12 | 0.5 | 0.6 | 0.6 | 16.9 µM | – | – | – | – | – | – | – |
| 27.9 µM | 20.4 µM | 24.6 µM | COc1nn(CCOCCN(C)CCOCCn2nc(OC)c3cc([N+](=O)[O-])ccc32)c2ccc([N+](=O)[O-])cc12 | 4.1 | 6.3 | 4.6 | 130 µM | – | – | – | – | – | – | – |
| 32.6 µM | 24.8 µM | 24.7 µM | COc1nn(C)c2ccc([N+](=O)[O-])cc12 | 7.4 | 7.4 | 5.6 | 183 µM | – | – | – | – | – | – | – |
| 23.4 µM | 20.5 µM | 26.7 µM | CNCCOCCn1nc(OC)c2cc([N+](=O)[O-])ccc21 | 3.3 | 4.3 | 3.7 | 87.6 µM | – | – | – | – | – | – | – |
| 26.5 µM | 20.7 µM | 27.3 µM | COc1nn(CCOCCN)c2ccc([N+](=O)[O-])cc12 | 3.2 | 4.2 | 3.3 | 87.2 µM | – | – | – | – | – | – | – |
